Experimental data taken from ChEMBL document CHEMBL1671701, “Discovery of potent small-molecule inhibitors of multidrug-resistant Plasmodium falciparum using a novel miniaturized high-throughput luciferase-based assay” (Antimicrob Agents Chemother, 2010).
pIC50: −log10 of the molar value.

Legend:
Plasmodium falciparum [1] = test: Antiplasmodial activity against Plasmodium falciparum 3D7 infected in RBCs by firefly luciferase reporter gene assay; type: functional, organism-based; conditions: Plasmodium falciparum, 3D7
In short: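 Sorbitol-synchronised 3D7 expressing firefly luciferase from the HRPII promoter, at 1% late-ring parasitemia and 3% hematocrit in RPMI/albumax II medium. Sixteen 2-fold dilutions from 17 μM to 0.5 nM, 48 h at 37°C under 5% O2/5% CO2/N2. Bright-Glo luminescence is normalised to untreated infected and uninfected-RBC wells. IC50 by four-parameter logistic fit.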

[2] = Cytotoxicity activity against human HAEC cells after 24 hrs; type: cell-based
HepG2 = test: Cytotoxicity activity against human HepG2 cells after 24 hrs; type: cell-based; conditions: HepG2, 24 h
Plasmodium falciparum [3] = test: Antiplasmodial activity against multidrug-resistant Plasmodium falciparum TM90C2B by SYBR Green 1-based fluorescence assay; type: functional, organism-based
In short: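 Resistant TM90C2B parasites are treated over a dose range and growth is read as SYBR green I fluorescence. IC50 comes from a fit of the log dose-response relationship, as the mean of at least three separate experiments.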

Plasmodium falciparum [4] = test: Antiplasmodial activity against Plasmodium falciparum 3D7 by SYBR Green 1-based fluorescence assay; type: functional, organism-based

Row | Compound | pIC50 (Plasmodium falciparum [1]) | pIC50 [2] | pIC50 (HepG2) | pIC50 (Plasmodium falciparum [3]) | pIC50 (Plasmodium falciparum [4])
1 | COc1cccc(N(C(C)=O)C2=C(N(C)C)C(=O)c3ccccc3C2=O)c1 | 8.28 | 4.96 | 4.89 | 7.51 | 7.46
2 | CC(=O)N(C1=C(N(C)C)C(=O)c2ccccc2C1=O)c1cccc(Br)c1 | 7.49 |  |  | 7.03 | 6.89
3 | CC(=O)N(C1=C(N2CCOCC2)C(=O)c2ccccc2C1=O)c1ccccc1 | 6.11 |  |  | 6.28 | 5.80
4 | CC(=O)N(C1=C(N(C)C)C(=O)c2ccccc2C1=O)c1cccc(Cl)c1 | 7.85 | 4.35 | 5.29 | 7.14 | 6.85
5 | CC(=O)N(C1=C(N(C)C)C(=O)c2ccccc2C1=O)c1ccc(Cl)cc1 | 7.85 | 4.39 | 5.09 |  | 
6 | CC(=O)N(C1=C(N(C)C)C(=O)c2ccccc2C1=O)c1cccc(F)c1 | 7.96 |  |  | 7.13 | 6.96
7 | CC(=O)N(C1=C(N(C)C)C(=O)c2ccccc2C1=O)c1ccc(F)c(F)c1 | 7.60 |  |  | 6.96 | 6.77
8 | CC(=O)N(C1=C(N2CCOCC2)C(=O)c2ccccc2C1=O)c1cccc(Cl)c1 | 6.10 |  |  | 6.29 | 5.74
9 | CCNC(=O)N1CCN(CCCC(c2ccc(F)cc2)c2ccc(F)cc2)CC1 [AMPEROZIDE] |  | 4.08 | 4.02 |  | 
10 | O=C1C(O)=C([C@H]2CC[C@H](c3ccc(Cl)cc3)CC2)C(=O)c2ccccc21 [ATOVAQUONE] | 9.39 |  |  | 4.92 | 9.10
11 | COc1cccc2c1C(=O)c1c(O)c3c(c(O)c1C2=O)C[C@@](O)(C(=O)CO)C[C@@H]3O[C@H]1C[C@H](N)[C@H](O)[C@H](C)O1 [DOXORUBICIN] |  | 4.89 | 4.16 |  | 
12 | CC(C)C[C@@H]1NC(=O)[C@H](CCCN)NC(=O)[C@H](C(C)C)NC(=O)[C@H](Cc2ccc(O)cc2)N[C@@H](CCC(=O)O)C(=O)N[C@@H](CC(N)=O)C(=O)[C@@H](Cc2ccccc2)NC(=O)[C@H](Cc2ccccc2)NC(=O)[C@@H]2CCCN2C(=O)[C@@H](Cc2ccccc2)NC1=O [TYROTHRICIN] | 10.30 |  |  |  | 
13 | CC[C@]1(O)C[C@@H]2CN(CCc3c([nH]c4ccccc34)[C@@](C(=O)OC)(c3cc4c(cc3OC)N(C)[C@H]3[C@@](O)(C(=O)OC)[C@H](OC(C)=O)[C@]5(CC)C=CCN6CC[C@]43[C@@H]65)C2)C1 [VINBLASTINE] | 8.70 |  |  |  | 
14 | CC[C@]1(O)C[C@H]2CN(CCc3c([nH]c4ccccc34)[C@@](C(=O)OC)(c3cc4c(cc3OC)N(C=O)[C@H]3[C@@](O)(C(=O)OC)[C@H](OC(C)=O)[C@]5(CC)C=CCN6CC[C@]43[C@@H]65)C2)C1 [VINCRISTINE] | 9.00 |  |  |  | 
15 | c1cc(CN2CCCCC2)cc(OCCCNc2nc3ccccc3s2)c1 [ZOLANTIDINE DIMALATE] | < 4.64 |  |  |  | 
16 | c1cc(CN2CCCCC2)cc(OCCCNc2nc3ccccc3s2)c1 [ZOLANTIDINE] |  | 4.12 | 4.12 |  | 
